The record followed here is article PMC10905627 (Oncogene, 2018).

One data set has as its system A549 cells. The data set can be described thus: Cell growth A549. In kind it is cell-based, human. The following applies: A549, activating K-Ras mutation. In a few lines:
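A549 cells grown in DMEM with 5% FBS, seeded in six-well plates and exposed to test compound from the following day for the set time. Live and dead cells were counted on a Vi-CELL analyser by trypan blue exclusion, 500 cells per sample.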

Data set [1] can be described thus: Pharmacokinetics in BALB/c mice. In kind it is in vivo, mouse.
The target of another data set is T1, ALK5/TGFβR1 (Homo sapiens, UniProt P36897).
T1 sequence (P36897 34-503): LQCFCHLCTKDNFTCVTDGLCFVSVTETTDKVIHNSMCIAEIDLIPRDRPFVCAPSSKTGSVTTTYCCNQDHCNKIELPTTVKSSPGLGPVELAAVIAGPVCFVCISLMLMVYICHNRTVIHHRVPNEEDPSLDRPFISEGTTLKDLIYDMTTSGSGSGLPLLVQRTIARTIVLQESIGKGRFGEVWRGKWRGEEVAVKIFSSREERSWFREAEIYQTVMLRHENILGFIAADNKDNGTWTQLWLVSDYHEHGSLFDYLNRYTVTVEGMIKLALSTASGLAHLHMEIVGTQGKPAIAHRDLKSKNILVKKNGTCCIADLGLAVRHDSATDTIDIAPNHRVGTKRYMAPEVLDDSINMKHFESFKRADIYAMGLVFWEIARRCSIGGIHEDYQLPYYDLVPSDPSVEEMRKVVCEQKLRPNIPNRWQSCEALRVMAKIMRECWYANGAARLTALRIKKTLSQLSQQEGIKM
The following applies: read-out: IC50 ALK5/TGFβR1; ATP 10 μM.

In a further data set the test system is H1299 tumors. The data set can be described thus: H1299 tumor xenografts in humanized NSG mice. The class given is in vivo, mouse. For orientation: In xenograft studies the graft and the host belong to different species.
Where [2] appears, read: treatment day 21, IHC image analysis.

In the case of `c1ccc2c(-c3cnn4cc(-c5ccc(OCCN6CCCCC6)cc5)cnc34)ccnc2c1` [JL5], in the data set with A549 cells, the “growth of A549 cells” value is on record as “suppressed growth”. Further, in data set [1] (i.v., 2 mg/kg), the AUCinf is 381 ng·h/mL, the AUClast worked out at 349 ng·h/mL, the C0/Cmax was 568 ng/mL and the CL is on record as 194 mL/min/kg. Further, in data set [1] (i.v., 2 mg/kg), the T1/2 was determined as 34.2 min; the Vss (as a rule, a proportionality between amount in the body and measured concentration, not a real space) is 8.78 L/kg. In data set [1] (p.o.), the AUCinf is recorded as 1,645 hr×ng/mL, the AUClast is 1,605 hr×ng/mL and the C0/Cmax is given as 1,282 ng/mL. Further, the IC50 at ALK5/TGFβR1 was 0.44 µM. Moreover, the “size and weight of tumors vs vehicle control” value in the data set with H1299 tumors (10 mg/kg twice daily, 13 days) was “significant difference in the size and weight”. Moreover, the “regression in tumor size” value in the data set on H1299 tumors (10 mg/kg twice daily, from treatment day 7 to day 12) is listed as ~ 35%. Besides, the “necrotic cells compared to control tumors” value in the data set with H1299 tumors (13 days, H&E image analysis) is “twice the number of necrotic cells”. Further, in the data set on H1299 tumors (21 days), the “cell death by H&E staining” value is on record as “no noteworthy histomorphological differences” and the “proliferation of tumor cells (Ki67)” value is listed as “significant reduction in proliferation”. In the data set with H1299 tumors (setting [2]), the “increase in CD3+ cells within tumor vs DMSO control” value worked out at 67% and the “increase in CD4+ cells within tumor vs DMSO control” value came to 80%.
